From PubChem
Compounds with a hit are over-represented: about 1.8% of the library has one in this group of screens.
M4 PAM = human M4 muscarinic receptor positive allosteric modulators, primary screen, CHO-K1 cells, Fluo-8 calcium fluorescence. activation, % at 3 µM. 0.4% of 360,000 active. Muscarinic acetylcholine receptor M4 (Homo sapiens), P08173. CHO-K1 hM4/Gqi5, ACh EC20; 0% = ACh EC20, 100% = maximal ACh;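 active means activation above its plate's cutoff, the mean activation of sample wells plus 3 SD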
Target sequence (P08173 whole entry, looked up): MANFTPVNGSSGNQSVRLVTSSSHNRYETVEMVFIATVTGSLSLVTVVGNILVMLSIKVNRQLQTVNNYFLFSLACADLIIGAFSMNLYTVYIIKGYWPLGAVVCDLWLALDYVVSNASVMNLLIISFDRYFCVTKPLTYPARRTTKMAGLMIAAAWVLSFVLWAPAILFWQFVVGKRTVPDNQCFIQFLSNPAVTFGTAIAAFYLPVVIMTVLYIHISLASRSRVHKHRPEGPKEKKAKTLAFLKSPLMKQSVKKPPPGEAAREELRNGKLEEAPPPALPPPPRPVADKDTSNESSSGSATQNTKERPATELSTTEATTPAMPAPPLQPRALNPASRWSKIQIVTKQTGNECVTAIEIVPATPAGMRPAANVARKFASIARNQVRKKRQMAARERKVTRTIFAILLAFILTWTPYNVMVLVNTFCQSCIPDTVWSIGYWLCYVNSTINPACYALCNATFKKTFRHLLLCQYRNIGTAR
CHRM5 antagonist = human M5 muscarinic receptor antagonists, primary screen, CHO cells, Fluo-8 calcium fluorescence; CHO-hM5 cells, ACh EC80; inhibition, % at 3 µM; 0.59% of 360,000 active; AID 624040, 2012;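 active means inhibition above a per-plate cutoff, the mean of that plate's test compounds plus 3 SD, cut at about 27% in these data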;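 further: 0% = acetylcholine EC80 with DMSO and 100% = DMSO without agonist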
M4 ag = human M4 muscarinic receptor agonists, primary screen, CHO-K1 cells, Fluo-8 calcium fluorescence | CHO-K1 hM4/Gqi5; vehicle 0%, full acetylcholine response 100% | activation, % at 3 µM | Muscarinic acetylcholine receptor M4 (Homo sapiens), P08173 | 0.14% of 360,000 active;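 active means activation above the run mean over all test wells plus 3 SD, cut at about 32% in these data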;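 further: peak over basal fluorescence ratio per well then scaled between controls; 0% = DMSO wells and 100% = acetylcholine at EC100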
M5 ag = human M5 muscarinic receptor agonists, primary screen, CHO-K1 cells, Fluo-8 calcium fluorescence; Muscarinic acetylcholine receptor M5 (Homo sapiens), P08912; AID 624037, 2012; 0.19% of 360,000 active; CHO-K1 hM5 cells; 0% DMSO wells, 100% maximal acetylcholine response; activation, % at 3 µM;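 active means activation above the run's mean over test compounds plus 3 SD, cut at about 23% in these data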;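 further: signal is peak over basal fluorescence ratio across the kinetic read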
CHRM5 PAM = human M5 muscarinic receptor positive allosteric modulators, primary screen, CHO-K1 cells, Fluo-8 calcium fluorescence; CHO-K1 hM5, ACh EC20 PAM; 0% = ACh EC20, 100% = ACh EC100; activation, % at 3 µM; 0.3% of 360,000 active;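 active means activation above the run cutoff, the mean activation of all test compounds plus 3 SD, cut at about 18% in these data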
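Probe or stimulus: acetylcholine, EC20 level; Assay system: human M5 receptor in CHO-K1 cells; Schedule: compound preincubation 140 s before EC20 acetylcholine addition; Technique: intracellular calcium via Fluo-8 fluorescence; Dosing: single-point, 3 µM nominal; Read-out basis: percent activation from peak-over-basal fluorescence ratio, scaled EC20-to-EC100 acetylcholine; Repeats: one well per compound, no replicates.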
M4 antag = human M4 muscarinic receptor antagonists, primary screen, CHO cells, Fluo-8 calcium fluorescence; 0.73% of 360,000 active; inhibition, % at 3 µM; CHO-hM4 cells, ACh EC80;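 active means inhibition above its plate's cutoff, the mean inhibition of sample wells plus 3 SD, cut at about 27% in these data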;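 further: 0% = acetylcholine EC80 with DMSO and 100% = DMSO without agonist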
* hit, by the source's call.

SMILES	M4 PAM	CHRM5 antagonist	M4 ag	M5 ag	CHRM5 PAM	M4 antag
O=C1CSC(c2ccc([N+](=O)[O-])cc2)N1c1ccccc1 (stereo not given)	4	4	0	-6	-3	-3
CCN(Cc1ccccc1)C(=O)C1CCN(S(=O)(=O)c2ccc3c(c2)OCCO3)CC1	1	1	5	37*	-3	-2
Cc1c[n+](CC(=O)c2ccccc2)c(C)cn1	-5	2	1	0	-5	-1
O=S(=O)(/C(=C\c1ccc(C(F)(F)F)cc1)c1nc2ccccc2[nH]1)c1ccccc1	-7	13	3	5	8	44*
COc1ccc2c3c([nH]c2c1)[C@H]1C[C@H]2[C@H](C[C@@H](O)[C@H](OC)[C@H]2C(=O)O)CN1CC3	-16	15	2	1	-18	46*
Cc1cccc(-n2c(O)cnc2Nc2nc(C)cc(C)n2)c1	-8	27*	17	0	-12	5
O=C(Nc1ccc2nc(-c3cccs3)[nH]c2c1)c1cccs1	1	-5	8	0	-10	-1
COc1cccc2c1C(=O)c1c(O)c3c(c(O)c1C2=O)C[C@@](O)(C(=O)CO)C[C@@H]3OC1CC(N)C(O)C(C)O1 (stereo not given in full)	-2	26	17	75*	-29	4
Cc1ccn2c(=O)c(NC(=O)c3ccc(Br)o3)c(C)nc2c1	23*	2	1	0	-7	7
COc1cccc(C=Nc2cc(C(C)C)c(O)cc2C)c1O	4	10	1	3	10	4
CC1(c2ccccc2)CC(C)(C)N2C(=O)Cc3cccc1c32 (stereo not given)	-13	6	-1	-8	-3	33*
COc1ccc(Cc2c(C(C)(C)C)nc3c(C)cc(Br)cn23)c(C)c1	-8	0	2	-1	-1	4
COC(=O)[C@@]12C[C@@H](CC(=O)NCCc3ccccc3OC)C(=O)N(Cc3ccc4c(c3)OCO4)C1=CCC(C)(C)C2	-4	2	7	-2	-6	-10
COc1cc2nc(N3CCN(C(=O)c4ccco4)CC3)nc(N)c2cc1OC	-13	-4	9	2	3	-9
COc1ccc(C(CNC(=O)c2cccc(NS(=O)(=O)c3ccccc3)c2)N(C)C)cc1 (stereo not given)	-14	14	2	-8	-7	31*
O=[N+]([O-])c1cccc(/C=N/Nc2nnc(-c3ccccc3)c(-c3ccccc3)n2)c1	34*	-1	1	-1	-3	-12
COc1ccc(C(=O)Nc2ccc(S(=O)(=O)N3CCc4ccccc43)cc2)cc1	-27	14	18	2	-13	42*
CCOc1ccc(Nc2nc(N)nc(CSC(=S)N3CCOCC3)n2)cc1	-22	34*	14	-10	-26	2
NC(=O)c1ccc(NC(=O)c2ccc(COc3ccc(F)cc3)o2)cc1	2	6	1	1	-4	7
Cc1ccc(N2C(=O)[C@@H]3[C@H](C2=O)C2c4ccccc4C=NN2[C@@H]3C(=O)c2ccc(Cl)cc2)cc1 (stereo not given in full)	7	27*	4	-3	-10	-12
CC(C)(C)OC(=O)NC1CC2CCCC(C1)N2Cc1ccccc1 (stereo not given)	-17	-2	0	-26	-29	83*
Cc1ccc2nc(SCC(=O)NCC3CCCO3)c(C#N)cc2c1 (stereo not given)	4	-13	0	-4	2	-2
Cc1c(C)c2ccc(O)c(CN3CCCC3)c2oc1=O	8	2	0	-4	4	1
O=C(Nc1ccncc1)Nc1cccc(C(F)(F)F)c1	-6	25	18	11	-12	5
O=[N+]([O-])c1ccc(O)c(/C=N/Nc2nn[nH]n2)c1	24*	-3	4	0	1	-5
SMILES	M4 PAM	CHRM5 antagonist	M4 ag	M5 ag	CHRM5 PAM	M4 antag
CN(CC(=O)Nc1cccc(F)c1)C(=O)c1cccnc1Sc1ccc(Cl)cc1	-1	9	3	2	-1	-3
COc1ccccc1CN1CCC(CNS(=O)(=O)c2cc(-c3cc(C)no3)ccc2OC)CC1	-23	2	1	-8	-5	32*
O=C(CSc1nnc(Cn2nnc3ccccc32)o1)N(Cc1ccc(F)cc1)c1ccccc1	-20	37*	10	1	-15	21
O=C(CC1C(=O)NCCN1Cc1ccccc1C(F)(F)F)NCCN1CCCCC1=O (stereo not given)	6	12	0	-5	-3	-2
COC(=O)[C@@]1(Cc2ccc(F)cc2)[C@H]2c3cc(C(=O)N(C)C)n(Cc4ccc(C)c(F)c4F)c3C[C@H]2CN1C(=O)c1ccccc1	1	5	2	1	-4	0
CN(C)NC(=S)NC1CCS(=O)(=O)C1 (stereo not given)	5	-10	0	4	21*	-9
CCOC(=O)N1CCN(C(=O)CSc2nnc(-c3ccccc3OC)o2)CC1	30*	-5	0	1	1	10
COCCNC(=O)Cn1cnc2c(cnn2-c2ccc(OC)cc2)c1=O	-6	-2	1	1	0	0
CCCN(CCO)CCCc1ccccc1	6	-3	1	-4	6	7
Cc1nn(-c2ccccn2)c(C)c1Oc1ccccc1O	-3	5	1	-1	-3	-4
CC(C1=C(CCN(C)C)Cc2ccccc21)c1ccccn1 (stereo not given)	-10	7	0	-13	-37	64*
CC(C)NS(=O)(=O)c1cccc2nsnc12	27*	3	2	0	0	11
